These results are taken from ChEMBL document CHEMBL1137343, “4-arylazo-3,5-diamino-1H-pyrazole CDK inhibitors: SAR study, crystal structure in complex with CDK2, selectivity, and cellular effects” (J Med Chem, 2006).

The target of experiment [1] is Tyrosine-protein kinase ABL1 (Homo sapiens) (UniProt P00519). Nature of the experiment: Activity of c-ABL at 10 uM. An outline of the steps: (§1)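 Radiometric kinase assay at 10 µM inhibitor, run in duplicate. c-Abl, CHK1, GSK3β, p70S6K, PKA and PKBα were run in 8 mM MOPS pH 7.0 with 0.2 mM EDTA. MAPK1 and SAPK2α were run in 25 mM Tris pH 7.5 with 0.02 mM EGTA. CK2 was run in 20 mM HEPES pH 7.6, 0.15 M NaCl, 0.1 mM EDTA, 2 mM DTT and 0.1% Triton X-100. All had 10 mM Mg-acetate, 10 µM ATP, [γ-33P]ATP and a peptide substrate; 40 min; H3PO4 stop; P30 filter; scintillation counting.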
Chain of Tyrosine-protein kinase ABL1 (Homo sapiens) (P00519 whole entry): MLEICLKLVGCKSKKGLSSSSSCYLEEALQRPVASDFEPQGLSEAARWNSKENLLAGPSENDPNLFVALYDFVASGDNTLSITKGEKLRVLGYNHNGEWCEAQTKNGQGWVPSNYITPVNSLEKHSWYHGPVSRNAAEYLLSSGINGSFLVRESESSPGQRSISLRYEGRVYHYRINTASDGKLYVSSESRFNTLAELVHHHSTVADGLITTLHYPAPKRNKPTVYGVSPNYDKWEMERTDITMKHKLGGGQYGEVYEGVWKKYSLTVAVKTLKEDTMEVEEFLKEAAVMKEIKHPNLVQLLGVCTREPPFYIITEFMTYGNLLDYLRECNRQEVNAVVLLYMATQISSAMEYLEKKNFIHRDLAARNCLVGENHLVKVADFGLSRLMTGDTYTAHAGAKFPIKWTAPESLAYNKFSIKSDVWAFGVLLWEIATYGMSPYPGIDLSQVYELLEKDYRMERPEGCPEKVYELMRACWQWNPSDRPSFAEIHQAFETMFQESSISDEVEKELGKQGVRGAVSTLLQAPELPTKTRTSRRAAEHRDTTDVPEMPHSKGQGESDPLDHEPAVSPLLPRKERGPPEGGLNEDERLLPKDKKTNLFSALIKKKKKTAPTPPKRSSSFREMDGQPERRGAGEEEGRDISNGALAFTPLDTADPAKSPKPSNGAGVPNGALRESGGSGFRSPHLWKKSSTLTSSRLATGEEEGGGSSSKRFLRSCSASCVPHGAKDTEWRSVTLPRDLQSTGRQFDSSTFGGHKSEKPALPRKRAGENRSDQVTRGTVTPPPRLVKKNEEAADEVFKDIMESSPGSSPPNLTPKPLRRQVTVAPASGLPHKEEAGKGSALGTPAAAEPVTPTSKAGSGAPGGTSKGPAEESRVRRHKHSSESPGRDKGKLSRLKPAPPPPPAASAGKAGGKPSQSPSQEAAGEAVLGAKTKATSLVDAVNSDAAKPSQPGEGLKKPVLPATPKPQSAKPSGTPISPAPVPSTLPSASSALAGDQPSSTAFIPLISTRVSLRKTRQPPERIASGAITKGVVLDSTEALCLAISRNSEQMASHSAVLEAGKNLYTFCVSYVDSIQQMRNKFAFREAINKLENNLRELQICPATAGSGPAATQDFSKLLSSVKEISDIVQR

Experiment [2] addresses Mitogen-activated protein kinase 1 (Homo sapiens) (UniProt P28482). In words: Activity of MAPK1 at 10 uM. An outline of the steps:
as §1

The target of experiment [3] is cAMP-dependent protein kinase (PKA) (Homo sapiens) (UniProt P22694+P17612+P22612). Nature of the experiment: Activity of PKA at 10 uM. In kind it is protein assay. An outline of the steps:
as §1

Experiment [4] relates to HT-29. Nature of the experiment: Cell cycle arrest in HT29 cells by accumulation at G0/G1 phase at 50 uM after 3 hrs. In kind it is functional, Homo sapiens. The essentials: (§2)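 Subconfluent, asynchronous HT-29 cells were treated 3, 6 or 12 h, then pulsed with 10 µM BrdU for 30 min at 37 °C. Cells were fixed in ice-cold 70% ethanol, DNA denatured in 2 M HCl and neutralised with borate. Staining used FITC anti-BrdU, then propidium iodide (0.1 mg/mL) with RNase A. Analysis by flow cytometry with 488 nm laser.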

Experiment [5] concerns HT-29. In words: Cell cycle arrest in HT29 cells by accumulation at G2/M phase at 50 uM after 3 hrs. The class given is functional, Homo sapiens. An outline of the steps:
as §2

The subject of experiment [6] is HT-29. In words: Cell cycle arrest in HT29 cells by accumulation at G2/M phase at 50 uM after 6 hrs. The class given is functional, Homo sapiens. An outline of the steps:
as §2

In experiment [7] the test system is MCF7. Nature of the experiment: Viability of MCF7 cells at 100 uM. In kind it is functional, Homo sapiens. The essentials: (§3)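 Cells grown in DMEM with 10% FCS and 4 mM glutamine at 37 °C, plated in 96-well format, preincubated 12 h, then exposed 72 h. Live cells measured by Calcein AM (1 h) fluorescence at 485/538 nm; % viable cells given at 100 µM compound.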

Another experiment concerns HOS. In words: Viability of HOS cells at 100 uM. The class given is functional, Homo sapiens. An outline of the steps: as §3
The test system of a further experiment is G-361. In words: Viability of G361 cells at 100 uM. In kind it is functional, Homo sapiens. An outline of the steps:
as §3

The subject of a further experiment is K562. Nature of the experiment: Viability of K562 cells at 100 uM. In kind it is functional, Homo sapiens. The essentials:
as §3

Experiment [8] relates to HT-29. In words: Inhibition of GAPDH mRNA synthesis in HT29 cells measured as number of copies per 10^6 cells by RT PCR at 50 uM after 3 hrs. The class given is functional, Homo sapiens. An outline of the steps: (§4)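 HT-29 cells (5 × 10⁶) treated for 3, 6 or 12 h; total RNA extracted with TRI reagent, 3 µg reverse transcribed with random primers and M-MLV RT (42 °C, 60 min). Absolute transcript copies quantified by TaqMan real-time PCR, 50 cycles, against diluted gene-specific amplicon standards (30–1 000 000 copies); duplicate PCR per sample; values are means of four determinations ± SD.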

For experiment [9], the system named is HT-29. In words: Inhibition of GAPDH mRNA synthesis in HT29 cells measured as number of copies per 10^6 cells by RT PCR at 50 uM after 6 hrs. In kind it is functional, Homo sapiens. An outline of the steps: as §4
The subject of experiment [10] is HT-29. Nature of the experiment: Inhibition of GAPDH mRNA synthesis in HT29 cells measured as number of copies per 10^6 cells by RT PCR at 50 uM after 12 hrs. In kind it is functional, Homo sapiens. An outline of the steps:
as §4

Experiment [11] relates to HT-29. Nature of the experiment: Inhibition of CEA mRNA synthesis in HT29 cells measured as number of copies per 10^6 cells by RT PCR at 50 uM after 3 hrs. The class given is functional, Homo sapiens. An outline of the steps:
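HT-29 cells were treated 3, 6 or 12 h; total RNA extracted with TRI reagent. 3 µg RNA reverse-transcribed with random primers and M-MLV RT at 42 °C for 60 min. CEA transcripts quantified by TaqMan real-time PCR: 50 cycles of 95 °C 15 s and 65 °C 15 s. Absolute copies came from amplicon standards of 30 to 10^6 copies, expressed per 10^6 cells. Samples run in duplicate PCR; values average of four determinations ± SD.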

Experiment [12] relates to HT-29. Nature of the experiment: Inhibition of EpCAM mRNA synthesis in HT29 cells measured as number of copies per 10^6 cells by RT PCR at 50 uM after 12 hrs. In kind it is functional, Homo sapiens. The essentials:
as §4

Experiment [13] relates to HT-29. In words: Cell cycle arrest in HT29 cells by accumulation at G0/G1 phase at 50 uM after 12 hrs. In kind it is functional, Homo sapiens. The essentials: as §2
The test system of experiment [14] is MCF7. In words: Decrease in pRb phosphorylation in MCF7 cells after 24 hrs at 50 uM. The class given is functional, cell-based. The following applies: Homo sapiens. The essentials: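 MCF7 cells were treated 24 h, lysed in Laemmli buffer and run on 10% SDS-PAGE. Proteins were blotted to nitrocellulose; loading checked with Ponceau-S; blocked with 5% milk in PBS-Tween. Specific antibodies applied overnight (pRb phosphosites Ser780, Ser807, Thr821; p53; p21WAF1), then peroxidase secondary at 1:2000 with ECL detection.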

The subject of a further experiment is MCF7 (Homo sapiens). Nature of the experiment: Reduction of RNA polymerase 2 CTD phosphorylation in MCF7 cells after 24 hrs.

Active and inactive are the calls of the source. No cut-off for these calls is given here.

Chain of Mitogen-activated protein kinase 1 (Homo sapiens) (P28482 whole entry): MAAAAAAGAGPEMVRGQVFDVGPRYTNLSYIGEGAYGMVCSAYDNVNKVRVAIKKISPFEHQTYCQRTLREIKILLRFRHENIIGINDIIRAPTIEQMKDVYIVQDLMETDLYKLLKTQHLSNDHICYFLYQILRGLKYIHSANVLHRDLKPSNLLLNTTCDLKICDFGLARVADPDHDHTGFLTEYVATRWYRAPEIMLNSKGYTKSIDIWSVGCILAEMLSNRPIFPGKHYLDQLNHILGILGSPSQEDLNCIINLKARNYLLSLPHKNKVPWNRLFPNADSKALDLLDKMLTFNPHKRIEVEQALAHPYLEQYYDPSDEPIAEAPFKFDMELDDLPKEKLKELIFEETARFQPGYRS

`Nc1n[nH]c(N)c1/N=N/c1ccc(O)cc1`: the values for the residual activity in [1], in [2] and in experiment [3] were 84%, 99% and 67%, respectively. For the same compound, the Activity in the experiment on HT-29 [4] came out at 32.9%; in the experiment with HT-29 [5] it was 11.4%; in the experiment on HT-29 [6], 9.9%; in the experiment on MCF7 [7], 20%; in the experiment with HOS, 22%; with G-361 it was 8.3%. Moreover, the Activity in the experiment with K562 came to 23%; with HT-29 [8], 3342533; with HT-29 [9], 3785908; in the experiment with HT-29 [10], 1811960; in the experiment with HT-29 [11], 27900; in the experiment with HT-29 [12], 2951620. In the experiment on HT-29 [13], the Activity is recorded as 27.2%. The outcome with MCF7 [14] and in the experiment with MCF7 (Homo sapiens) was Active.
